{"source": "ChEMBL document CHEMBL4513216", "about": "“Probing the Open Global Health Chemical Diversity Library for Multistage-Active Starting Points for Next-Generation Antimalarials” (ACS Infect Dis, 2020)"}
{"assay": "Toxicity liver stage against HepG2, at 10uM", "format": "cell-based", "design": "test concentration 10 uM, cell line HepG2-A16-CD81EGFP", "conditions": "human, HepG2-A16-CD81EGFP cells; read-out: INHIBITION", "method_in_brief": "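Uninfected HepG2-A16-CD81EGFP cells, 3 × 10^3 per well, 1536-well, plated on prespotted compound at 10 μM final, parasite-free screening media added to match infected plates; puromycin 10 μM positive, DMSO 0.5% negative; run in parallel with 48 h PbLuc assay at 37 °C, 5% CO2; viability by CellTiter-Glo luminescence, normalized to controls.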", "units": {"cytotoxicity at 10 µM": "%"}}
{"smiles": "CCCN1CCN(C(=O)c2ccnc(N)c2)[C@H]2CS(=O)(=O)C[C@H]21", "cytotoxicity at 10 µM": 2.77}
{"smiles": "O=C(c1cccnc1)N1CCCC2(COCCN(c3ccccc3)C2)C1", "note": "(centres undefined)", "cytotoxicity at 10 µM": 2.17}
{"smiles": "CC(=O)N1CCCN(CCCSc2ccccc2Cl)CC1", "cytotoxicity at 10 µM": 0.269}
{"smiles": "COc1ccc(S(=O)(=O)NCc2cccnc2N(C)C)cc1F", "cytotoxicity at 10 µM": 5.8}
{"smiles": "CN(C)C(=O)CN1CCN(c2cc(N3CCCC3CO)ncn2)CC1", "note": "(centres undefined)", "cytotoxicity at 10 µM": -1.49}
{"smiles": "CC(C)c1nccn1CC(=O)Nc1ccnn1C(C)C(C)C", "note": "(centres undefined)", "cytotoxicity at 10 µM": 1.11}
{"smiles": "COCC(O)CNC(=O)c1cc(COc2ccc3c(c2)CCCC3)on1", "note": "(centres undefined)", "cytotoxicity at 10 µM": -147}
{"smiles": "COCC(=O)N1CCC(Nc2ccnc3ccc(Cl)cc23)CC1", "cytotoxicity at 10 µM": 5.78}
{"smiles": "O=C(Nc1ccccc1C(=O)N1CCCC1)NC1CCOCC1", "cytotoxicity at 10 µM": -3.27}
{"smiles": "CC1=N[C@@]2(CC[C@@H]3CN(C(=O)NCc4ccccc4C)C[C@@H]32)C(=O)N1", "cytotoxicity at 10 µM": -74.9}
{"smiles": "O=C(CNc1cc(-n2cnnn2)ccc1F)Nc1ccccc1Cl", "cytotoxicity at 10 µM": 11.7}
{"smiles": "O=C(c1cn2ccsc2n1)N1CCN(CC2CC2)[C@@H]2CS(=O)(=O)C[C@@H]21", "cytotoxicity at 10 µM": -2.82}
{"smiles": "COc1ccc(OC)c(CN(C)c2ncc(S(N)(=O)=O)s2)c1", "cytotoxicity at 10 µM": 5.8}
{"smiles": "O=C1CCCC2=Nc3nonc3NC(c3ccc(F)cc3F)C12", "note": "(centres undefined)", "cytotoxicity at 10 µM": 2.43}
{"smiles": "CN(CCNC(=O)N1CCN(Cc2ccon2)CC1)c1ccccc1", "cytotoxicity at 10 µM": 22.2}
{"smiles": "CCS(=O)(=O)c1cccc(C(=O)Nc2cccc3c2C(=O)N(C)C3=O)c1", "cytotoxicity at 10 µM": -139}
{"smiles": "CCc1ccc(C(COC)NC(=O)c2ccc(F)c(NC(C)=O)c2)o1", "note": "(centres undefined)", "cytotoxicity at 10 µM": -11.1}
{"smiles": "CC(C)CN1C[C@@H]2C[C@H](C(=O)Nc3cccnc3)[C@H](C1)O2", "cytotoxicity at 10 µM": 7.8}
{"smiles": "NC(=O)N1CCCN(CCc2nc(-c3cccc(Cl)c3)no2)CC1", "cytotoxicity at 10 µM": 14.8}
{"smiles": "Cc1nc(CCNC(=O)C2CCN(C(C)C)CC2)sc1Cl", "cytotoxicity at 10 µM": -8.06}
{"smiles": "COCC1CN(S(=O)(=O)Cc2ccccc2)Cc2c1cnn2C", "note": "(centres undefined)", "cytotoxicity at 10 µM": -3.61}
{"smiles": "Cc1cnn(CC2CN(CC(=O)Nc3nnc(C)s3)CCO2)c1", "note": "(centres undefined)", "cytotoxicity at 10 µM": -0.472}
{"smiles": "CCc1cnc(N2CC[C@@H]3CN(C(=O)c4ccco4)CCO[C@@H]3C2)nc1", "cytotoxicity at 10 µM": 9.22}
{"smiles": "CC(C)c1noc(CCNC(=O)N2CCSC(C(C)C)C2)n1", "note": "(centres undefined)", "cytotoxicity at 10 µM": -2.65}
{"smiles": "Cc1nccn1CCC1CCCCN1Cc1ccc(O)cc1Cl", "note": "(centres undefined)", "cytotoxicity at 10 µM": -4.23}
{"smiles": "COc1ccc(C)cc1-n1cnnc1CC1CCNCC1", "cytotoxicity at 10 µM": -11.4}
{"smiles": "CCc1c(C(=O)NCC2CCS(=O)(=O)C2)cnn1-c1ccc(C)cc1", "note": "(centres undefined)", "cytotoxicity at 10 µM": -6.69}
{"smiles": "Cc1nn(C)c(Cl)c1C1CCCN1C(=O)c1ccc2c(c1)COC2", "note": "(centres undefined)", "cytotoxicity at 10 µM": -16.1}
{"smiles": "Cc1cc(O)n(-c2ccc3nnc(C)n3n2)n1", "cytotoxicity at 10 µM": 9.24}
{"smiles": "CCC(=O)N1CCC(Cc2ccccc2-c2ccccc2)(C(N)=O)C1", "note": "(centres undefined)", "cytotoxicity at 10 µM": -0.105}
{"smiles": "Cc1ccc2c(c1)C(NC1CC1)CC21CCNCC1", "note": "(centres undefined)", "cytotoxicity at 10 µM": -98}
{"smiles": "c1ccc(NCCn2cc(C3CCCNC3)nn2)cc1", "note": "(centres undefined)", "cytotoxicity at 10 µM": 5.44}
{"smiles": "Cn1cc(N2C(=O)CC[C@@H]3[C@H]2CCN3C(=O)c2cscn2)cn1", "cytotoxicity at 10 µM": -81.5}
{"smiles": "Cn1c(C(=O)NC2CCCC2)nc2c1CCN(Cc1ccccc1)C2", "cytotoxicity at 10 µM": 10.3}
{"smiles": "Cc1ccccc1CCC(=O)N1CCCC(c2cc(C(N)=O)[nH]n2)C1", "note": "(centres undefined)", "cytotoxicity at 10 µM": -11.3}
{"smiles": "O=C(NC1CC1)N1CCCC2(CCNC2=O)C1", "note": "(centres undefined)", "cytotoxicity at 10 µM": 3}
{"smiles": "CN(C)c1ccc(C(=O)Nc2ccn(CC(N)=O)n2)cn1", "cytotoxicity at 10 µM": -5.75}
{"smiles": "Cc1cc(C)n2ncc(CN3CCC(Cn4cc(CO)nn4)CC3)c2n1", "cytotoxicity at 10 µM": 7.85}
{"smiles": "FC1(F)CCN(Cc2ccncc2)CC12CCN(Cc1ccccn1)C2", "note": "(centres undefined)", "cytotoxicity at 10 µM": 10.2}
{"smiles": "COc1nn(C)cc1C(=O)N1CCC(c2nnc(-c3ccsc3)o2)CC1", "cytotoxicity at 10 µM": 8.08}
{"smiles": "Cc1nc(C)c(S(=O)(=O)NC(=O)c2ccsc2)s1", "cytotoxicity at 10 µM": -6.85}
{"smiles": "COc1ccc(C(CN2CCN(C)CC2)Nc2ncccn2)cc1", "note": "(centres undefined)", "cytotoxicity at 10 µM": 5.54}
{"smiles": "CC(C)n1c2ccccc2c2c1cc(C(=O)N(C)C)n2C(=O)N(C)C", "cytotoxicity at 10 µM": -95}
{"smiles": "c1cnn(CC2CCCN2Cc2nc(-c3ccoc3)no2)c1", "note": "(centres undefined)", "cytotoxicity at 10 µM": -7.07}
{"smiles": "Cc1nnnn1CCC(=O)N1CCC2(CCC(=O)N(CC3CC3)C2)CC1", "cytotoxicity at 10 µM": 4.17}
{"smiles": "CC(C)c1ccsc1C(=O)N1CCCN(Cc2cscn2)CC1", "cytotoxicity at 10 µM": 4.07}
{"smiles": "N#Cc1ccc(OCCN2CCn3c(nnc3C3CC3)C2)cc1", "cytotoxicity at 10 µM": -3.75}
{"smiles": "CC(O)c1cn(CC2CCN(C(=O)c3cscn3)CC2)nn1", "note": "(centres undefined)", "cytotoxicity at 10 µM": 1.83}
{"smiles": "COc1cccc(-c2cc(NCc3cscn3)n(C)n2)c1", "cytotoxicity at 10 µM": 3.69}
{"smiles": "CC(CNC1CCN(c2ccccn2)CC1)Oc1ccc(F)cc1", "note": "(centres undefined)", "cytotoxicity at 10 µM": 7.43}
{"smiles": "CC(=O)N1CCC(Nc2cccc(OC(F)F)c2C)CC1", "cytotoxicity at 10 µM": -15.1}
{"smiles": "COc1cc(N2CCO[C@H]3[C@@H](Oc4cccnc4)CC[C@@H]32)ncn1", "cytotoxicity at 10 µM": -3.33}
{"smiles": "Cc1nc(CN2C(=O)CCC23CCN(Cc2ccoc2)CC3)cs1", "cytotoxicity at 10 µM": -0.902}
{"smiles": "CCc1ccc(NS(=O)(=O)C=c2[nH]c(=O)n3cccc3c2=O)cc1", "cytotoxicity at 10 µM": 8.45}
